Columns and labels:
[1] = melting temperature; fluorescence melt of hairpins on a sequencing array, two-state fit, raised by 9.35 °C to match UV melts; conditions: sodium 0.088 M
How it was run: (§1)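 Folding enthalpy and melting temperature come from bootstrapped two-state fits to Cy3 fluorescence of library hairpins carrying annealed Cy3 and quencher oligos on a sequenced MiSeq flow cell. Imaging was done in 50 mM Na-HEPES pH 8.0, 25 mM NaCl, stepping by 2.5 °C up to 60 °C, and signals were normalised to pre-quench Cy3 and to control constructs. Results of four replicates were combined by inverse variance, and fitted temperatures were raised by 9.35 °C to match UV melts.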

[2] = folding enthalpy; higher = less favourable; fluorescence melt of hairpins on a sequencing array, two-state fit; conditions: sodium 0.088 M
How it was run: as §1

Sequence | Tm [1] [°C] | folding enthalpy [2] [kcal/mol]
GTGGCTCGAAAGAGACAC (((.(((....))).))) | 68.9 | -40.1
GTGGCTCGAAAGAGCAC (((.(((....)))))) | 51.2 | -11.8
GTGGCTGGAAACAACCAC ((((.((....)).)))) | 45.8 | -34.4
GTGGGACGAAAGTCTCAC (((.(((....))).))) | 60 | -36
GTGGGAGAAATCCCAC ((((((....)))))) | 58.8 | -28.3
GTGGGAGCGAAAGCTCAC (((..(((....)))))) | 62.9 | -19.2
GTGGGAGGAAACCCCCAC (((((.(....).))))) | 50.3 | -38.8
GTGGGAGGAAACTCCCGC (.(((((....))))).) | 56.7 | -33.4
GTGGGATCGAAAGATCAC (((..(((....)))))) | 54.4 | -44.4
GTGGGCACGAAAGTGCAC (((..(((....)))))) | 65.4 | -14.6
GTGGGCCGAAAGGCTCAC (((.(((....))).))) | 69.2 | -29.6
GTGGGCGAAAGCCACAC ((((((....))).))) | 59.9 | -14.4
GTGGGCGAAAGCCATCAC ((((((....)))..))) | 39.7 | -11.4
GTGGGCGAAAGCCGGCAC ((((((....)))..))) | 45.8 | -12.1
GTGGGCTCGAAAGAGCAC (((..(((....)))))) | 65.5 | -26
GTGGGGCCGAAAGGCCAC (((..(((....)))))) | 64.9 | -16.2
GTGGGGGGAAACCCCCGC (.(((((....))))).) | 60 | -19.4
GTGGGGGGAAACCCTCGC (.(.(((....))).).) | 40.8 | -17.2
GTGGGGGGAAACCTCCAC ((((.((....)).)))) | 54.5 | -44.1
GTGGGTCCGAAAGGACAC (((..(((....)))))) | 63 | -19
GTGGGTCGAAAGACCAC (((.(((....)))))) | 57 | -14.3
GTGGGTGGAAACACCCGC (.(((((....))))).) | 63.3 | -22.7
GTGGGTGGAAACACTCAC (((.(((....))).))) | 52.1 | -37.2

Sequence | Tm [1] [°C] | folding enthalpy [2] [kcal/mol]
GTGGGTGGAAACGCCTAC ((.((.(....).)).)) | 41.9 | -25.3
GTGGGTGGAAACGTCCAC ((((..(....)..)))) | 46 | -18.8
GTGGTACGAAAGTAACAC (((.(((....))).))) | 58.2 | -40.3
GTGGTACGAAAGTATCAC (((.(((....))).))) | 54.2 | -47.3
GTGGTAGGAAACTACTGC (..((((....))))..) | 36.1 | -18.2
GTGGTAGGAAACTGCTAC ((.(.((....)).).)) | 32.1 | -17.7
GTGGTCACGAAAGTGCAC (((..(((....)))))) | 39.9 | -16.1
GTGGTCCGAAAGGAACAC (((.(((....))).))) | 65.4 | -33.6
GTGGTCGAAAGACAACAC ((((((....)))..))) | 46.8 | -18.7
GTGGTCGAAAGACGCCAC ((((((....)))..))) | 39.6 | -15.9
GTGGTCGAAAGACTACAC ((((((....)))..))) | 48.2 | -15.7
GTGGTCGAAAGACTTCAC ((((((....)))..))) | 31.9 | -15.2
GTGGTCGGAAACGACCGC (.(((((....))))).) | 63 | -17.8
GTGGTCGGAAACGGCTAC ((.(.((....)).).)) | 44.5 | -25.8
GTGGTGGGAAACCGTCAC (((..((....))..))) | 38.4 | -19.8
GTGGTGGGAAACTACCGC (.(((.(....).))).) | 42.7 | -28.4
GTGGTGTCGAAAGACCAC (((..(((....)))))) | 47.6 | -16.8
GTGGTTCGAAAGAAACAC (((.(((....))).))) | 55.8 | -48.8
GTGGTTGGAAACAACCGC (.(((((....))))).) | 55.7 | -31
GTGGTTGGAAACAACTGC (..((((....))))..) | 43.4 | -17.6
GTGTAACCGAAAGGTCAC (((..(((....)))))) | 43.6 | -22.6
GTGTAAGGAAACTTACGC (.(((((....))))).) | 45.3 | -25.7
